≈ marks a conversion by molar mass, not a printed value.

Data on 6 compounds can be found in ChEMBL document CHEMBL1124895, “Synthesis and biological evaluation of some cyclic phosphoramidate nucleoside derivatives” (1990).

Holding throughout (assay type): functional
Test [1] is described as follows: Antiviral Activity against herpes simplex virus-1 TK- B2006 in rabbit kidney cell. The settings on record: Oryctolagus cuniculus.
Test [2] in a line: Antiviral Activity against herpes simplex virus-2 (Lyons) in rabbit kidney cell. The settings on record: Oryctolagus cuniculus.
Test [3] deals with L1210. Kind of test: Inhibitory activity against L1210 cell line. The settings on record: Mus musculus, read-out: ID50 (the source's name). The procedure, abridged:
(§1)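 Tumour cells, (5-7.5) × 10^4 per well in growth medium, exposed to varying compound concentrations and allowed to proliferate 48 or 72 h at 37 °C in humidified CO2 atmosphere; cell counts by Coulter counter; value is 50% inhibitory dose. FM3A TK- and TK-/HSV-2 TK+ lines derived from FM3A/0 and grown in the same medium.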

The test system of test [4] is FM3A. Kind of test: Inhibitory activity against FM3A/0 cell line. The settings on record: Mus musculus, read-out: ID50 (the source's name). The procedure, abridged:
as §1

A short description of test [5]: Antiviral Activity against herpes simplex virus-1 (F) in rabbit kidney cell. The settings on record: Oryctolagus cuniculus.
Test [6] deals with FM3A. Description: Inhibitory activity against FM3A TK- cell line. The settings on record: Mus musculus, read-out: ID50 (the source's name). Put shortly:
as §1

Test [7] in a line: Antiviral Activity against herpes simplex virus-2 (G) in rabbit kidney cell. The settings on record: Oryctolagus cuniculus.
A short description of test [8]: Antiviral Activity against vaccinia virus in rabbit kidney cell. The settings on record: Oryctolagus cuniculus.
The subject of test [9] is Raji. Kind of test: Inhibitory activity against Raji cell line. The settings on record: Homo sapiens, read-out: ID50 (the source's name). The procedure, abridged: as §1
A short description of test [10]: Antiviral Activity against herpes simplex virus-2 (196) in rabbit kidney cell. The settings on record: Oryctolagus cuniculus.
Test [11] in a line: Antiviral Activity against herpes simplex virus-1 (McIntyre) in rabbit kidney cell. The settings on record: Oryctolagus cuniculus.
The subject of test [12] is MOLT-4F. Description: Inhibitory activity against Molt/4F cell line. The settings on record: Homo sapiens, read-out: ID50 (the source's name). The procedure, abridged:
as §1

Test [13] in a line: Antiviral Activity against herpes simplex virus-1 TK- VMW 1837 in rabbit kidney cell. The settings on record: Oryctolagus cuniculus.
A short description of test [14]: Antiviral Activity against herpes simplex virus-1 (KOS) in rabbit kidney cell. The settings on record: Oryctolagus cuniculus.
For test [15], the system named is FM3A. Kind of test: Inhibitory activity against FM3A TK-/HSV-2 TK+ cell line. The settings on record: Mus musculus, […] TK-/HSV-2 TK+; read-out: ID50 (the source's name). The procedure, abridged:
as §1

A short description of test [16]: Antiviral Activity against vesicular stomatitis virus in rabbit kidney cell. The settings on record: Oryctolagus cuniculus.
Test [17] deals with Mus musculus. Description: Compound was evaluated in nu/nu mice infected with TK- HSV-1 (VMW-1837) to increase the mean survival time when applied topically at 10% after 52 days. Put shortly: (§2)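 Athymic nu/nu mice, 25-30 days old, 15-20 g, inoculated intracutaneously in lumbosacral area with TK- HSV-1 VMW 1837, 10^5 CCID50 in 50 μL; topical 10% (v/v in DMSO) applied four times daily for 5 days from infection; DMSO placebo. Mean day of lesions/hind-leg paralysis and survival followed 52 days; survivors counted as 52-day.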

In test [18] the test system is Mus musculus. Kind of test: Compound was evaluated in nu/nu mice infected with TK- HSV-1 (VMW-1837) to increase the mean survival time when administered intraperitoneally at 100 mg/kg per day after 39 days. The settings on record: route intraperitoneal. Put shortly: (§3)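 Athymic nu/nu mice, 25-30 days old, 15-20 g, inoculated intracutaneously in lumbosacral area with TK- HSV-1 VMW 1837, 10^5 CCID50 in 50 μL; intraperitoneal dosing 100 mg/kg per day, twice daily for 5 days from infection, in carboxymethylcellulose or water. Mean day of lesions/hind-leg paralysis and mean survival recorded over 39 days; survivors counted as 39-day.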

Test [19] has as its system Mus musculus. Description: Tested for the appearance of skin lesions or paralysis of the legs after 39 days when administered intraperitoneally at 100 mg/kg per day. The settings on record: route intraperitoneal. The procedure, abridged:
as §3

The test system of test [20] is Mus musculus. Description: Tested for the appearance of skin lesions or paralysis of the legs after 52 days when applied topically at 10% after 52 days. The procedure, abridged: as §2

In the case of `CN1CCOP1(=O)OC[C@H]1O[C@@H](n2cc(/C=C/Br)c(=O)[nH]c2=O)C[C@@H]1O` (stereo partly specified), the MIC is over 400 µg/mL in [1]; 200 µg/mL (≈ 442 µM) in test [2]; 0.07 µg/mL (≈ 0.155 µM) in test [5]; 10 µg/mL (≈ 22.1 µM) in [7]; 20 µg/mL (≈ 44.2 µM) in test [8]; over 400 µg/mL in test [10]. Also, the MIC in [11] is 0.04 µg/mL (≈ 0.0885 µM); in [13], over 400 µg/mL; in test [14], 0.02 µg/mL (≈ 0.0442 µM); in [16], over 400 µg/mL. In addition, the IC50 in test [3] is 90 µg/mL (≈ 199 µM); in [4] it was 48 µg/mL (≈ 106 µM); in [6] it was 1.3 µg/mL (≈ 2.87 µM); in test [9] it was over 100 µg/mL; in test [12] it was over 100 µg/mL; in [15], 0.0008 µg/mL (≈ 0.00177 µM).
As for `CN1CC(CC2SCCCS2)OP1(=O)OC[C@H]1O[C@@H](n2cc(/C=C/Br)c(=O)[nH]c2=O)C[C@@H]1O` (stereo partly specified), the MIC in [1] was 150 µg/mL (≈ 257 µM); in test [2], over 200 µg/mL; in [5], 150 µg/mL (≈ 257 µM); in test [7] it was 150 µg/mL (≈ 257 µM); in test [8], 200 µg/mL (≈ 342 µM); in [10], over 200 µg/mL. Further, the MIC in test [11] was over 200 µg/mL; in test [13], 300 µg/mL (≈ 513 µM); in [14] it was 200 µg/mL (≈ 342 µM); in [16], over 200 µg/mL. For the same compound, the IC50 in test [3] was over 100 µg/mL; in test [4], 48 µg/mL (≈ 82.1 µM); in test [6], 32 µg/mL (≈ 54.8 µM); in test [9], over 100 µg/mL; in [12], over 100 µg/mL; in [15], 0.018 µg/mL (≈ 0.0308 µM).
Turning to `COC(CC1CN(C)P(=O)(OC[C@H]2O[C@@H](n3cc(/C=C/Br)c(=O)[nH]c3=O)C[C@@H]2O)O1)Sc1ccccc1` (stereo partly specified), the MIC was over 400 µg/mL in [1]; over 400 µg/mL in [2]; 0.1 µg/mL (≈ 0.162 µM) in [5]; over 400 µg/mL in test [7]; at least 400 µg/mL in test [8]; over 400 µg/mL in test [10]. Moreover, the MIC in test [11] is 0.4 µg/mL (≈ 0.647 µM); in test [13], over 400 µg/mL; in test [14] it was 0.1 µg/mL (≈ 0.162 µM); in test [16] it was over 400 µg/mL. Besides, the IC50 in test [3] is over 100 µg/mL; in [4], 82 µg/mL (≈ 133 µM); in test [6], 12.4 µg/mL (≈ 20.1 µM); in test [9], over 100 µg/mL; in [12], over 100 µg/mL; in test [15], 0.003 µg/mL (≈ 0.00485 µM).
For `CN1CCOP1(=O)OCCOCn1cnc2c(O)nc(N)nc21` (stereo unspecified), the IC50 in [3], in [4], in test [9] and in test [12] was over 100 µg/mL in each case. Moreover, the MIC in test [7] was 0.2 µg/mL (≈ 0.581 µM); in [8], 400 µg/mL (≈ 1160 µM); in test [14] it was 0.2 µg/mL (≈ 0.581 µM); in [16], over 400 µg/mL.
Consider `Nc1nc2c(ncn2COCCO)c(=O)[nH]1` [ACYCLOVIR], for which the figures for the Mean survival time in test [17] and in test [18] were 46.2 days and 30.4 days, respectively. The MIC in test [1] was found to be 20 µg/mL (≈ 88.8 µM); in [2], 0.1 µg/mL (≈ 0.444 µM); in test [5], 0.1 µg/mL (≈ 0.444 µM); in test [7], 0.02 µg/mL (≈ 0.0888 µM); in [8] it was 150 µg/mL (≈ 666 µM); in [10] it was 0.07 µg/mL (≈ 0.311 µM). Besides, the MIC in test [11] is 0.2 µg/mL (≈ 0.888 µM); in test [13], 10 µg/mL (≈ 44.4 µM); in [14], 0.2 µg/mL (≈ 0.888 µM); in test [16], over 400 µg/mL. The IC50 in test [3] is 41 µg/mL (≈ 182 µM); in [4], 17 µg/mL (≈ 75.5 µM); in test [6], 0.62 µg/mL (≈ 2.75 µM); in test [9] it was over 100 µg/mL; in test [12] it was over 100 µg/mL; in test [15], 0.0009 µg/mL (≈ 0.004 µM). For the same compound, the values for the Activity in [19] and in test [20] were 17.2 and 40.8, respectively.
Turning to `O=c1[nH]c(=O)n([C@H]2C[C@H](O)[C@@H](CO)O2)cc1/C=C/Br` [BRIVUDINE], the Mean survival time was found to be 39.6 days in test [17] and 33.8 days in test [18]. Also, the MIC in test [1] worked out at 100 µg/mL (≈ 300 µM); in [2] it was 20 µg/mL (≈ 60 µM); in test [5] it was 0.01 µg/mL (≈ 0.03 µM); in [7] it was 2 µg/mL (≈ 6 µM); in test [8], 7 µg/mL (≈ 21 µM); in [10], 100 µg/mL (≈ 300 µM). Besides, the MIC in test [11] was 0.01 µg/mL (≈ 0.03 µM); in [13] it was 300 µg/mL (≈ 901 µM); in test [14] it was 0.02 µg/mL (≈ 0.06 µM); in test [16] it was over 400 µg/mL. The IC50 in test [3] was 22 µg/mL (≈ 66 µM); in [4] it was 9.4 µg/mL (≈ 28.2 µM); in [6], 0.31 µg/mL (≈ 0.931 µM); in test [9], 73 µg/mL (≈ 219 µM); in test [12], over 100 µg/mL; in test [15] it was 0.0005 µg/mL (≈ 0.0015 µM). The Activity in test [19] worked out at 10.2; in [20], 8.2.
